# Bioassay records from PubChem BioAssay.
# Only some compounds are listed: those with a hit (about 2.9% of all), similar ones and a draw of the others.
# DENV2 CPE rescue – protects cells from dengue virus 2 cytopathic effect. hit rate 1.7% among 350,000. CPE inhibition, % at 9.99 µM. AID 651640. DENV2-infected cells, cytopathic effect rescue, plate reader; in the data active means CPE inhibition above about 20%, passing the limit was not always enough; inconclusive means no clear call, values can overlap the other calls; tested in BHK-21 cells;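 further: 0% = median of neutral control wells and 100% = median of positive control wells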
# SIRT5 block – sirtuin-5 (human) deacylase inhibition | inhibition, % at 15 µM | Purified SirT5, succinyl-peptide AMC, trypsin-coupled fluorescence | hit rate 1.1% among 330,000; in the data active means inhibition above about 15%; inconclusive means no clear call, values can overlap the other calls
# Target sequence (Q9NXA8 whole entry, looked up): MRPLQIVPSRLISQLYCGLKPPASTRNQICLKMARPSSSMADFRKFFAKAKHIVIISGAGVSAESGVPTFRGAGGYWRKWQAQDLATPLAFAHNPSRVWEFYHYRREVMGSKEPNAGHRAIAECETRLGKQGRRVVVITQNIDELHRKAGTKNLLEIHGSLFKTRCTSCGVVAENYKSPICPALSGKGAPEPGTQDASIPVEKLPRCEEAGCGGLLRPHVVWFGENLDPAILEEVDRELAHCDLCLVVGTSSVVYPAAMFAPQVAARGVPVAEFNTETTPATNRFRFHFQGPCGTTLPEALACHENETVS
# CAL PDZ FP-1 – blocks peptide binding to human CAL PDZ domain; Q9HD26; purified CAL PDZ, TMR-peptide fluorescence polarization, 1 h; inhibition, % at 20 µM; hit rate 0.02% among 330,000;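 active means highest replicate inhibition of at least 40%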;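 further: plate controls were DMSO neutral control wells for no effect and unlabeled competitor peptide control wells for full effect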
#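 System: tagged CAL PDZ domain. Schedule: 1 h room-temperature incubation prior to read. Signal: fluorescence polarization (mP). Measure: percent inhibition from loss of millipolarization.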
# ERAP1 inh – blocks human ERAP1 aminopeptidase activity; Q9NZ08; recombinant ERAP1, Leu-AMC fluorescence, 60 min; inhibition, % at 10.7 µM; hit rate 0.15% among 340,000; AID 652197;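 active means mean replicate inhibition of at least 30%, or all replicates individually reaching that 30% level; inactive means mean below 30% and not every replicate reaching it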;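 further: 0% = neutral control wells and 100% = L-leucinethiol positive control wells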
# CAL PDZ FP-2 – CAL PDZ (human) peptide binding inhibition. purified CAL PDZ, TMR-peptide fluorescence polarization, 1 h. hit rate 0.92% among 300,000. inhibition, % at 24.9 µM. AID 602252;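 active means mean inhibition of at least 30% with at least half of replicates also reaching 30%; inconclusive means no clear call, values can overlap the other calls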;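 further: 0% = DMSO neutral control and 100% = excess unlabeled competitor peptide PRC23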
# S100A4 inh HTS – inhibitors of human S100A4 binding to myosin IIA peptide. P26447. S100A4/TAMRA-MyoIIA peptide fluorescence polarization. inhibition, % at 10.7 µM. hit rate 0.14% among 360,000. AID 652163;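 active means mean inhibition of at least 70% across replicates, with every replicate also reaching that level; inconclusive means mean inhibition reaches 70% but some replicates fall short; inactive means mean inhibition below 70%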
# Target sequence (P26447 whole entry, looked up): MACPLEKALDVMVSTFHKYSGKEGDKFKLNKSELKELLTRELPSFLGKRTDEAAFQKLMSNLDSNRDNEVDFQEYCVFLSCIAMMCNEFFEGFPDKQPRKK
#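 Material: S100A4 monomer (human). Medium: Calcium-containing HEPES buffer, pH 7.2. Probe or stimulus: labelled myosin peptide probe, 5 nM. Compound dosing: one concentration per compound. Timing: polarization read 5 min after assay mix addition, stable 5–60 min. Benchmarks: DMSO as neutral control, TFP as positive control.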
# Active calls of the source: *; ? = inconclusive; · = not tested or not shown.
SMILES,DENV2 CPE rescue,SIRT5 block,CAL PDZ FP-1,ERAP1 inh,CAL PDZ FP-2,S100A4 inh HTS
CC(=O)NC[C@@H]1[C@@H](c2ccc(C3=CCCCC3)cc2)[C@@H](CO)N1C(=O)C1CCC1,-14.6,-1.4,·,0.0,·,19.2
COc1ccc([Si](C)(C)[C@@H]2[C@@H](CC(=O)N3Cc4ccccc4C[C@H]3CO)O[C@]3(C(=O)N(C)c4c(Br)cc(C)cc43)[C@H]2C)cc1,21.3*,9.3,·,-0.3,·,0.7
O=S(=O)(N[C@H]1CC[C@H](CCn2cc(-c3cccnc3)nn2)O[C@@H]1CO)c1ccccc1,28.8*,-1.7,·,-0.4,·,-7.4
C[C@@H]1CN([C@H](C)CO)S(=O)(=O)c2ccc(C#Cc3ccc(F)cc3)cc2O[C@H]1CN(C)S(=O)(=O)c1ccc(F)cc1,1.1,26.2*,·,-3.1,·,2.0
C[C@@H]1CN([C@@H](C)CO)C(=O)CCCn2nncc2CO[C@H]1CN(C)S(=O)(=O)c1ccc2ccccc2c1,7.2,2.5,·,5.1,·,4.7
Cc1ccc(-c2nn(CC(=O)NCc3cc(-c4nn(C)c(=O)c5ccccc45)ccc3C)c(=O)c3ccccc23)cc1,·,·,·,·,39.9*,·
CO[C@H](CN(C)S(=O)(=O)c1cccc(Cl)c1)[C@H](C)CN([C@@H](C)CO)S(=O)(=O)c1cccc(Cl)c1,-1.8,0.0,·,3.2,·,-7.9
COc1ccc(-c2oc3ccccc3c2C#Cc2cncn2C)cc1,70.2*,-7.6,-0.8,-0.8,-1.8,0.9
COc1ccc2c3c(n(C)c2c1)[C@H](CO)N(S(C)(=O)=O)CC31CCN(C(=O)Nc2cccc(F)c2)CC1,?,-0.5,·,·,·,0.6
COc1cc(/C=N/NC(=O)c2nonc2N)cc(OC)c1OC,-5.2,18.4*,-4.0,11.5,-2.6,1.1
CCCNC(=O)C1(C)CCCN(Cc2cccc(Oc3ccccc3)c2)C1 (centres undefined),-7.1,20.4*,·,10.2,·,3.9
O=S(=O)(NN=Cc1cccc(Cl)c1)c1ccccc1,27.7*,1.2,·,-8.6,·,3.1
C/C=C/c1ccc2c(c1)O[C@H](CN(C)CC1CCOCC1)[C@H](C)CN([C@H](C)CO)S2(=O)=O,7.0,-0.1,·,-0.5,·,8.0
CC1CCCC(C)N1C(=S)NCc1ccco1 (centres undefined),?,0.6,-0.8,-0.1,-2.6,-2.0
CC(C)CN(CC(C)C)S(=O)(=O)N1CCC(C(=O)NCCc2ccc(Cl)cc2)CC1,3.1,16.1*,-0.7,-0.7,2.6,1.3
Cc1noc(C)c1S(=O)(=O)N(C)C[C@H]1Oc2ccc(NC(=O)Nc3ccc4c(c3)OCO4)cc2CC(=O)N([C@@H](C)CO)C[C@@H]1C,-4.2,-7.2,·,-0.6,·,-6.8
Cc1ccccc1-c1ccc([C@H]2[C@H](CO)N3CCCCN(C(=O)CN4CCOCC4)C[C@@H]23)cc1,-9.0,-6.9,·,0.5,·,14.1
Nc1nc2c(ncn2[C@@H]2O[C@H](C(=O)NCC(c3ccccc3)c3ccccc3)[C@@H](O)[C@H]2O)c(=O)[nH]1,-5.9,0.8,·,0.5,·,-1.5
Clc1cccc(/C=N\Nc2nccs2)c1,·,-5.2,·,3.0,-0.9,-1.5
COc1cccc(CNC(=O)[C@H]2[C@H](CO)[C@H]3Cn4c(ccc(-c5cccc(OC)c5)c4=O)[C@H]3N2C)c1,-5.5,-2.6,·,-1.1,·,2.5
O=C(NCc1ccc(F)cc1)[C@H]1[C@H](CO)[C@H]2Cn3c(cccc3=O)[C@@H]1N2C(=O)c1cnccn1,-5.4,-2.8,·,-0.6,·,0.4
CCn1nc(C)c(CN2CCC(Oc3ccc(C(=O)N4CCCC4)cc3)CC2)c1C,6.9,1.6,-1.3,-4.6,51.0*,9.0
C/C(=N\Nc1ccc(Cl)c(C(=O)O)c1)c1ccc(Br)s1,10.6,2.7,-1.3,1.2,-2.9,-1.0
Cc1cccc(C(=O)Nc2ccn(C)n2)c1,5.0,-2.2,-0.3,0.1,54.7*,-0.5
CCC(=O)Nc1ccc2c(c1)C(=O)N(C)C[C@@H](OC)[C@@H](C)CN(Cc1ccccn1)[C@@H](C)CO2,·,2.2,·,-4.8,·,-5.2
SMILES,DENV2 CPE rescue,SIRT5 block,CAL PDZ FP-1,ERAP1 inh,CAL PDZ FP-2,S100A4 inh HTS
COCC(=O)N1CC(=O)N2[C@@H](CO)[C@H](c3ccc(C#CC(C)C)cc3)[C@@H]2C1,-8.0,-0.9,·,-1.9,·,-23.8
CCCNC(=O)C[C@H]1CC[C@H]2[C@@H](COC[C@@H](O)CN2S(=O)(=O)c2ccccc2F)O1,8.1,-7.4,·,-2.6,·,1.8
Cc1ccc(S(=O)(=O)N[C@H]2CC[C@H](CCNC(=O)c3ccc4c(c3)OCO4)O[C@H]2CO)cc1,1.0,103.2*,·,-3.8,·,1.2
CC1Cc2ccccc2N1C(=O)COC(=O)c1cccc(Br)c1 (centres undefined),0.4,-3.0,-2.0,-9.8,182.4*,-5.1
O=C(NCc1cccc(F)c1)[C@@H]1[C@@H](CO)[C@@H]2Cn3c(cccc3=O)[C@H]1N2C(=O)c1cnccn1,81.8*,4.5,·,-3.8,·,7.1
C[C@@H]1CN([C@@H](C)CO)S(=O)(=O)c2ccc(-c3ccccc3F)cc2O[C@H]1CN(C)Cc1cccnc1,0.4,10.9,·,-2.9,·,-4.2
O=S(=O)(NCc1ccccc1)c1ccc(F)cc1Br,-2.0,-2.3,-2.9,-1.5,-4.8,-5.8
Cc1ccc(S(=O)(=O)Nc2ccc3c(c2)C(=O)N([C@H](C)CO)C[C@@H](C)[C@@H](CN(C)C(=O)NC(C)C)OCCCC[C@H](C)O3)cc1,11.2,8.1,·,-2.2,·,-3.7
O=S(=O)(c1ccc2c(c1)CCCN2)N1CCCCC1,-8.5,-2.9,-0.5,0.8,-4.6,-0.3
C[C@H](CO)N1C[C@H](C)[C@@H](CN(C)S(=O)(=O)c2cn(C)cn2)Oc2ncc(C3=CCCC3)cc2C1=O,22.9*,2.6,·,0.8,·,-11.8
Cc1cc(C)c(NC(=S)N(Cc2cccnc2)Cc2ccco2)c(C)c1,48.8*,-0.2,0.9,-0.2,·,-2.6
Cc1ccc(S(=O)(=O)N[C@H]2CC[C@@H](CCn3cc(C4CCCCC4)nn3)O[C@@H]2CO)cc1,-2.2,0.9,·,-0.4,·,-3.7
C[C@H](CO)N1C[C@H](C)[C@@H](CN(C)C(=O)Nc2ccc(C(F)(F)F)cc2)Oc2ccc(NC(=O)C3CC3)cc2CC1=O,-8.3,-2.8,·,4.2,·,5.9
CCC(=O)NCc1cc(-c2nn(C)c(=O)c3ccccc23)ccc1C,·,·,·,·,-4.4,·
CC(C)NC(=O)N1CC2(C1)[C@H](c1ccccc1)[C@@H](CO)N2CCC(F)(F)F,-8.4,-5.0,·,0.2,·,23.4
CC(C)C#Cc1ccc([C@@H]2[C@@H](CO)N3CCCCN(CC4CC4)C[C@H]23)cc1,-8.3,3.0,·,0.6,·,-8.0
